TRPC6 inh: blocks the mouse TRPC6 cation channel; AID 2553; B-score at 10 µM; hit rate 1.1% among 310,000; HEK293-TRPC6, membrane potential dye, ACh-evoked depolarization; stronger effect = lower value;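 active = B-score under library mean minus 3 SD, initial fluorescence not abnormally high, positive integrated signal ratio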;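 also: B-score derived from integrated fluorescence ratio over the kinetic read; more negative B-score means stronger inhibition of depolarization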
TRPC4 block: TRPC4 (mouse) channel inhibition. Q9QUQ5. HEK293 TRPC4beta/mu-opioid, DAMGO-evoked Fluo4 calcium flux; stronger effect = lower value. B-score at 10 µM. hit rate 0.39% among 300,000;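 active = B-score over 3 SD under the library average, no early fluorescence shift, positive overall ratio signal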
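Assay system: Stable TRPC4beta/mu-opioid receptor HEK293 cells | Reagent: DAMGO in two steps, submaximal then maximal | Compound dosing: Single concentration per test compound | Signal: Fluo4 Ca2+ flux fluorescence | Evaluation: Per-well B score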
TRPC6 activator: mouse TRPC6 channel activation; hit rate 0.13% among 310,000; HEK293-TRPC6 membrane potential dye fluorescence; stronger effect = higher value; B-score at 10 µM; Q61143; AID 2550;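 active = B-score of the integrated fluorescence ratio above library mean plus 3 SD, and starting fluorescence ratio within library mean plus 5 SD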;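 also: higher score means more depolarization so channel activation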
TRPC4 PAM: TRPC4 (mouse) allosteric potentiation | hit rate 0.42% among 310,000 | B-score at 10 µM | Q9QUQ5 | HEK293 TRPC4beta/mu-opioid, DAMGO EC20, Fluo-4 Ca2+ flux; stronger effect = higher value;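 active = B-score of calcium response area above 5 SD of library B-scores, with initial fluorescence ratio within 5 SD of library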
TRPC4 act: opens the mouse TRPC4 cation channel. Q9QUQ5. HEK293 TRPC4beta/mu-opioid, Fluo4 calcium fluorescence; stronger effect = higher value. B-score at 10 µM. hit rate 0.49% among 310,000;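 active = B-score above 5 SD of library B-scores, and initial fluorescence ratio not above library mean plus 5 SD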;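 also: positive B-score marks a calcium rise read as TRPC4 activation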
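Assay system – TRPC4beta and mu-opioid receptor HEK293 stable cells · Measured by – Fluo4 fluorescence, kinetic · Schedule – dye loading 45 min room temperature, 110 s kinetic read · Read-out – B-scored integrated calcium fluorescence ratio · Controls – buffer and maximal DAMGO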
Each line names hits and unclear results; the compound was inactive in the other large screens. In the library only some 2.3% were active in any assay of this set; here they are far more common.

Brc1ccc(CN2CCN(Cc3c[nH]c4ccccc34)CC2)cc1	none
CCOc1cccc(OCCCNCCCOC)c1	TRPC4 PAM 11
CCOC(=O)c1c(-c2cccc([N+](=O)[O-])c2)csc1N	none
O=c1c2ccccc2nnn1CSc1nnc(-c2cccnc2)n1-c1ccccc1F	none
CCN(CC)CCCNC(=O)c1cc2c(-c3cccc(OC)c3)nn(C)c2s1	TRPC4 PAM 13, TRPC4 act 79
O=C(Nc1cccc2cccnc12)c1ccccc1Br	none
O=C(OCCCCN1C(=O)c2ccccc2C1=O)c1ccc(S(=O)(=O)N2CCCC2)cc1	TRPC4 PAM 17
CC1CC(C)CN(S(=O)(=O)CCNC(=O)c2ccccc2)C1 (stereo not given)	none
COc1ccc(C=Nc2ccc3[nH]ncc3c2)c(O)c1	none
CCCOc1ccc(C2=CSC3=NCCN23)cc1[N+](=O)[O-]	TRPC6 inh -6.2
COc1ccc(Cl)cc1C(=O)Nc1ccccc1N1CCN(C)CC1	TRPC4 act 126
CC(C)c1onc(C(=O)NC2CCCCC2)c1[N+](=O)[O-]	none
COc1ccc(/C=C/C(=O)Oc2cc(O)cc(O)c2)cc1	TRPC4 block -7
COc1ccccc1N1CCN(CCCNC(=O)Nc2ccccc2)CC1	TRPC4 block -6
COc1ccc(O)c(C(=O)c2cnc3c(c2)c(=O)[nH]c(=O)n3C)c1	TRPC4 block -6
CCC(C)c1ccccc1NC(=O)c1cc(C)no1 (stereo not given)	none
Cc1cc(C)n(CC(=O)NC2CCCN(Cc3ccc(Cl)cc3)C2)n1 (stereo not given)	TRPC4 act 50
O=S(=O)(Nc1cc2nc3ccccc3nc2n1Cc1ccccc1)c1ccc(Cl)cc1	TRPC6 activator 26
COc1ccc(C(CNC(=O)c2ccc3c(c2)OCCO3)N(C)C)cc1 (stereo not given)	TRPC4 act 164
O=C(NNC(=S)NC(=O)c1ccccc1[N+](=O)[O-])c1ccc(Cl)cc1Cl	TRPC4 act 49
CCc1noc(C)c1C(=O)Nc1cc(S(=O)(=O)N2CCOCC2)ccc1OC(C)C	none
OCCN1CCN(C2CCC(c3ccc(F)cc3)c3ccc(F)cc32)CC1 (stereo not given)	TRPC4 PAM 13
CC(NC(=O)/C(C#N)=C/c1ccc(C(=O)O)cc1)c1ccccc1 (stereo not given)	none
Cc1cc(C)cc(OCC(=O)N/N=C\c2cn(C)nc2C)c1	none
COC(=O)c1ccccc1-n1cccc1C(=O)NP(=O)(N1CCOCC1)N1CCOCC1	none
CC1(C#CC[N+]2(C)CCCCC2)CCC2C(O1)c1ccccc1OC2(C)C (stereo not given)	TRPC4 PAM 21
COC(=O)CS(=O)(=O)c1nnc([C@H](Cc2ccccc2)NC(=O)OC(C)(C)C)o1	TRPC4 block -5
Cc1ccc(SC[C@H](Cc2ccccc2)N2CCN(CC(C)C)CCC2=O)cc1	TRPC4 act 47 (no result: TRPC4 block)
O=C(CCc1nnc2n(Cc3ccc(F)cc3)c(=O)c3ccccc3n12)N1CCN(c2ccccn2)CC1	none
COc1ccccc1/C=C/CN1CCCC(CCC(=O)NCc2ccc(F)c(F)c2)C1 (stereo not given)	TRPC4 act 118
Cc1ccc2nc3c(cc(C(=O)NCC4CCCO4)c(=N)n3C3CCCC3)c(=O)n2c1 (stereo not given)	none
Clc1cccc(OCCN2CCCC2)c1	none
CN(C)c1ccc(N=Nc2ccccc2C(=O)OCC(=O)NCC2CCCCC2)cc1	none
O=C(Nc1nc2c(cc3c4c(cccc42)CC3)s1)c1ccccc1Cl	none
COc1cc([N+](=O)[O-])ccc1NC(=O)C[n+]1cccc(C(C)=O)c1	none
COc1cc(/C=C2\SC(=O)N(c3ccccc3Cl)C2=O)cc([N+](=O)[O-])c1O	TRPC4 block -9
CCCC1=[N+](CC(=O)c2ccc(C)cc2)CCn2cccc21	TRPC4 block -6
CCOC(=O)c1c(-c2cccc(C)c2)csc1NC(=O)C1CC=CCC1C(=O)O (stereo not given)	TRPC4 block -6
CN(C)S(=O)(=O)N1CCN(c2ccccc2Cl)CC1	none
N#CC1(c2ccccc2)CCCN1C(=O)c1ccc(Br)o1 (stereo not given)	none
